The text below walks through data of the EternaBench riboswitch data.

The subject of this series is MS2 coat protein. The series is described as follows: apparent Kd, MS2 coat protein; higher = weaker binding; RNA-MaP array; FMN 200 µM where present. Summed up:
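Designs were transcribed by stalled E. coli RNA polymerase on Illumina sequencing-chip clusters. They were titrated with SNAP-549-labelled MS2 coat protein from 0.7 or 1.5 nM, doubling to 3 µM, in 100 mM Tris-HCl pH 7.5, 80 mM KCl, 4 mM MgCl2, BSA, DTT, yeast tRNA and Tween-20, without and then with constant ligand. The apparent Kd is the median of filtered per-cluster fits after normalisation of green signal to red-channel RNA signal and control-cluster median Fmax.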

Where [1] appears, read: designed as: ON switch for flavin mononucleotide, no ligand.
Where [2] appears, read: ligand present: flavin mononucleotide, designed as: ON switch for flavin mononucleotide.
The mark [3] stands for this setting: designed as: OFF switch for flavin mononucleotide, no ligand.
The mark [4] stands for this setting: ligand present: flavin mononucleotide, designed as: OFF switch for flavin mononucleotide.

By apparent Kd is commonly meant a dissociation constant that holds for the conditions of the assay. “AGAAAUAAAAGAGAGGAUAUCCAAAAGAAAACAUGAGGAUCACCCAUGUAAAAGAAAAUAAAAUGGGAGAAGGCUCAAAAUAAAGA”: the “apparent Kd” value under setting [1] stood at 115 nM and the “apparent Kd” value under setting [2] came out at 22.6 nM.

For the sequence “GUACUGUAGUGAGGAUAUACGAGAACGAUAGUUCGGCGAUCCAUAUAUACAUGAGGAUCACCCAUGUAGAAGGCACUUCAGUAC”, the “apparent Kd” value is 9.3 nM under setting [3] and 108 nM under setting [4].

Take “AACAUGAGGAUCACCCAUGUCCCACCAGAAGGCUGGCGGCCACGGUAACGGCCGUGGCAAAUAACAGAGGAUAUGGUGAAUGCA”: the “apparent Kd” value under setting [1] came out at 66.3 nM and the “apparent Kd” value under setting [2] turned out to be 17.9 nM.

For the sequence “AAAAAGUGAGGAUAUGGAAAAAAAAAAAAAAAAAAAAAAAACCAGAAGGCACAUGAGGAUCACCCAUGUAAAAA”, the “apparent Kd” value under setting [3] stood at 39.6 nM and the “apparent Kd” value under setting [4] is 39.4 nM.

In the case of “GCGCCAUCGUGAGAUGGCGUAACGACAUGAGGAUCACCCAUGUAGGAUAUCGAUUGCUUUGCAGUCGAGAAGGGCAAGGUAAGU”, the “apparent Kd” value was determined as 30.7 nM under setting [3] and 38.1 nM under setting [4].

As to “GUUAUGUGAGGAUAUAUGUAGGAAACUACAUUAAGGGUAUCACAUGAGGAUCACCCAUGUAGAAGGCGCGUAGC”, the “apparent Kd” value is, setting by setting: under setting [3], 298 nM; under setting [4], 349 nM.

Turning to “AAAUAACCUAGCAAAAUUUCCUCACAUGAGGAUCACCCAUGUAGAAGGUUAACCUAAUAUAGGAUAAAGGAUAUACGUGCUAGG”, the “apparent Kd” value by setting is: under setting [3], 7.58 nM; under setting [4], 19.9 nM.

“GGACGGUUUGUCAGGAUAUGCUCUACCUCGGUAGAGCAGAAGGGACAUGAGGAUCACCCAUGUGAAAACUGUUC”: the “apparent Kd” value under setting [3] turned out to be 22.8 nM and the “apparent Kd” value under setting [4] amounted to 25.2 nM.

For “CGUCCUUAGUGAGGAUAUCAGAAAAUACGGAAAUGAGAAGGCACAUGAGGAUCACCCAUGUAAAUAACGGCCGGCCUUGGCAGC”, the “apparent Kd” value under setting [3] came out at 6.26 nM and the “apparent Kd” value under setting [4] is 13.4 nM.

For “CUGACCUGUGUCAGGAUAUCGUUUGCCAUUGUGACUGAGAAGGGACAUGAGGAUCACCCAUGUCGAGCGACGGG”, the “apparent Kd” value runs as follows: under setting [3], 28.4 nM; under setting [4], 35.6 nM.

On to “UUUUUGUGAGGAUAUCAGUAGUAGAACAAUAGUACUACUACUGAGAAGGCACAUGAGGAUCACCCAUGUUCCUC”, for which the “apparent Kd” value was 58.1 nM under setting [3] and 325 nM under setting [4].

Consider “UUUUAACAUGAGGAUCACCCAUGUGAGGAUAUCGAAAUUUAUAUUAAUAUUAAUAAUACGAGAAGGCACAUUUU”, for which the “apparent Kd” value by setting is: under setting [3], 80.7 nM; under setting [4], 79.8 nM.

Turning to “ACCUAGACUAGGCCCACGGCAUCACAGGAUAUGCCGAUCACAUGAGGAUCACCCAUGUCAACUCCGCAGAAGGGUGAUAUCGUG”, the “apparent Kd” value is, setting by setting: under setting [1], 179 nM; under setting [2], 14.1 nM.

“GUAGCUAUCGCAGGAUAUCCUCAGCGGAAACGCACAUGAGGAUCACCCAUGUAAAUAAAUAAUUUGGAGAAGGGCGAUAGCUAC”: the “apparent Kd” value amounted to 323 nM under setting [1] and 26.8 nM under setting [2].

As for “GCCCUUCGAGGAUAUACAUGAGGAUCACCCAUGUCCGGAGUUCCGAGGCGGCCCAUAUGUAGAAGGCGAACUUU”, the “apparent Kd” value came out at 43.4 nM under setting [3] and 67 nM under setting [4].

As to “AAUAAACUCACAGGAUAUAGCAGAGGUCGCGUGAACUUACAGGCAACGAUGCUAGAAGGGUGACCACAUGAGGAUCACCCAUGU”, the “apparent Kd” value under setting [1] was determined as 520 nM and the “apparent Kd” value under setting [2] amounted to 145 nM.

As to “AUAAAACAAAACCACACAUGAGGAUCACCCAUGUCAAGAUUACAGGAUAUCCGGCAGAGAUGCAAGGAGAAGGGUGAUCCCAAA”, the “apparent Kd” value was 17.3 nM under setting [1] and 56.9 nM under setting [2].

Take “CCAUAAUUGAUCCAUUUUUACAACAUGAGGAUCACCCAUGUGCAGGAUAUCGUGAAAGUUAAAUACGAGAAGGGCAAGAACUGC”: the “apparent Kd” value reads like this: under setting [3], 272 nM; under setting [4], 229 nM.

For “AAAAAGUGAGGAUAUGCGCUGUCCUGUAGACACGAGCAGUCGUAGAAGGCACAUGAGGAUCACCCAUGUUUAAA”, the “apparent Kd” value reads like this: under setting [3], 27.6 nM; under setting [4], 20.2 nM.

As for “AGCGGCGCGGACCACCGCAAAACCAGAAGGACAUGAGGAUCACCCAUGUAACAAAACAGGGCGGUGUAGGAUAUGGCAGACCCA”, the “apparent Kd” value worked out at 10.8 nM under setting [3] and 9.16 nM under setting [4].

Regarding “UCAGUAGAGUCAGGAUAUACGAAAGUAGAUCCUUACAUGAGGAUCACCCAUGUAGAAGGGACUCUACUGUAAGUCGGAAACGAC”, the “apparent Kd” value under setting [3] stood at 14.1 nM and the “apparent Kd” value under setting [4] was 69.1 nM.

For the sequence “GAGUACUGAGGAUAUACAUGAGGAUCACCCAUGUGUUCCAACUAGGAAUCUAGAAUAUGUAGAAGGCAGUACUG”, the “apparent Kd” value amounted to 223 nM under setting [3] and 211 nM under setting [4].

For “UCGAUGUAAGAGAAGGAGGACUUCAUGAGGAUCACCCAUGUGUUAGUACUUAGGAUAUUUGACAACAUGAGGAUCACCCAUGUC”, the “apparent Kd” value reads like this: under setting [1], 64.3 nM; under setting [2], 61.6 nM.

For “CAUGUCCUCACAGGAUAUGCUGGACUUUGUCCAGCAGAAGGGUGAACAUGAGGAUCACCCAUGUAAAGGACAUGUAUAUUUAAU”, the “apparent Kd” value was found to be 1080 nM under setting [1] and 84.3 nM under setting [2].

Regarding “ACAUUAGAAGAGAAGGUUCAUACUAUUAUCAACAUACAUGAGGAUCACCCAUGUUGGUGAUUAAGAAAGGAUAUUUAUAACACU”, the “apparent Kd” value was 23.1 nM under setting [3] and 20.6 nM under setting [4].

Regarding “AAUAUAGAGCUGGUCUCAUAAUAAACAUGAGGAUCACCCAUGUAGGAUAUCAGCACGAUAAGUGCUGAGAAGGACAUCCAGCUC”, the “apparent Kd” value reads like this: under setting [3], 21.4 nM; under setting [4], 47 nM.

Regarding “AAAUUUUGUCAAGGAUAUGUAUAAAAGAGAAGAAAACAUGAGGAUCACCCAUGUAUAUGGUGGGAACAGAAGGUGAUUAAGUAA”, the “apparent Kd” value reads like this: under setting [3], 354 nM; under setting [4], 271 nM.

“UGUUGUAUUACAGGAUAUCUAUUAUUUUAAUUUAGAGAAGGGUAUUCACAUGAGGAUCACCCAUGUAUAUACGAGGAAGUUGUG”: the “apparent Kd” value stood at 52.9 nM under setting [1] and 57.2 nM under setting [2].

Take “AAUAGUGGCGUAGGAUAUCUGCGUACAUGAGGAUCACCCAUGUCUCCCAGCCGCUGAGCUGGGACAGAGAAGGGCGACCGCAUA”: the “apparent Kd” value is, setting by setting: under setting [1], 229 nM; under setting [2], 88.9 nM.

Regarding “CUAAUGUGAGGAUAUGGUGUUGAUCGCAGGAAGGAGAUUCUCCAGAAGGCACAUGAGGAUCACCCAUGUAGUGA”, the “apparent Kd” value under setting [3] was 103 nM and the “apparent Kd” value under setting [4] amounted to 51.1 nM.

On to “UGUGUGUGGCAGGAUAUGCCGGUCGUAGGACGGGUAGAAGGGUCUACAUGAGGAUCACCCAUGUGGCCGGUUGG”, for which the “apparent Kd” value reads like this: under setting [3], 19.2 nM; under setting [4], 18.5 nM.

As for “UUACUGAUAUAGAAGGGUAUAUGGGAAUUACAUGAGGAUCACCCAUGUUUUAUAGGAUAUGUAUAUAGUAUUUAAUCAAGUUUA”, the “apparent Kd” value is, setting by setting: under setting [3], 34.6 nM; under setting [4], 27.1 nM.

Regarding “CGCACUAUACAUGAGGAUCACCCAUGUUAAUAUGAGGUAGUCAGAAGGCAUUGUAUGAGAUAUUAUGAGGAUAUGAUUAGUGCG”, the “apparent Kd” value is, setting by setting: under setting [1], 226 nM; under setting [2], 41.4 nM.

For the sequence “CGUAGGAUGCAGAAGGCAUGAACAUGAGGAUCACCCAUGUCAAAAUACAUGAGGAUAUGCAUCCUACGAAAAGUGCGAAAGCAC”, the “apparent Kd” value by setting is: under setting [1], 4.62 nM; under setting [2], 4.3 nM.

As to “CUGUGUUGCGGGCAGGAUAUGUAUUGGAGUACAUGAGGAUCACCCAUGUGCGGGUGUUUCACCCGACAGAAGGGCCAAUCGCGAC”, the “apparent Kd” value under setting [1] was 128 nM and the “apparent Kd” value under setting [2] came to 24.5 nM.

As to “CAAUUUAUAACAGGAUAUGUAAUACAAUAGUAAAUAGAAGGGUUUUAUACAUGAGGAUCACCCAUGUCAUGUGUCAUAAUUACC”, the “apparent Kd” value under setting [3] worked out at 36.4 nM and the “apparent Kd” value under setting [4] came to 29.5 nM.

For “AUGUACCGGUGAGGAUAUUUUUAAUAGAGCUUUAUGAUAUACAUGAGGAUCACCCAUGUUACUUUAAAGAAGGCAUCGGAUUAA”, the “apparent Kd” value runs as follows: under setting [3], 19 nM; under setting [4], 14 nM.

“ACAUGGAAUACAGGAUAUGUUAGUUUACAGUAGAUUGGUUAUUACUUAACUACAGAAGGGUAAUACAUGAGGAUCACCCAUGUA”: the “apparent Kd” value was found to be 18.4 nM under setting [1] and 11.8 nM under setting [2].

In the case of “UAUAUAUAGUAAGGAUAUGUAUAUAUUUUAUUAACAGAAGGUACUGACAUGAGGAUCACCCAUGUUUUAGUGUGGGCAUGUAGA”, the “apparent Kd” value under setting [3] was determined as 76.7 nM and the “apparent Kd” value under setting [4] was 100 nM.

In the case of “AGCUACGUUUCGUAGCAGUGUCAUCGAGAAGGCCCUGACAUGAGGAUCACCCAUGUUGUUACAUGGGAGGAUAUCGAUGAUACC”, the “apparent Kd” value runs as follows: under setting [1], 13.3 nM; under setting [2], 5.32 nM.

“UGGUACUAGGGAGGAUAUGGGAAGAUACAUGAGGAUCACCCAUGUUUAAGAAUGCCGAAAGGCAACUAGAAGGCCCUAGUACCU”: the “apparent Kd” value under setting [1] was 430 nM and the “apparent Kd” value under setting [2] worked out at 19.9 nM.

Take “CGACACCACACAGGAUAUGCUGGACUUUGUCCAGCAGAAGGGUGUAAACAUGAGGAUCACCCAUGUAUGGUGUCGAAAUUUAAU”: the “apparent Kd” value turned out to be 382 nM under setting [1] and 21.1 nM under setting [2].

Take “UGGGUAAGUGUAGGAUAUUUAUAUUAAUAGUAUGGAGAAGGACAUGAGGAUCACCCAUGUACAGGGAGUUACCCAUUUCCUCUC”: the “apparent Kd” value stood at 778 nM under setting [3] and 1200 nM under setting [4].

For “AAAACAGAUGGAGGAUAUAGUGUAUGGGCCGUAACGGGAGUAUCGCGCAGACUAGAAGGCCAUUUACAUGAGGAUCACCCAUGU”, the “apparent Kd” value runs as follows: under setting [1], 164 nM; under setting [2], 56.5 nM.

In the case of “UACAAUCUAUCUGAGGAUAUCAUGAAAAAAACAUGAGGAUCACCCAUGUGCAGGAAAACUGCAUAUGAGAAGGCAGAUAGAUUGG”, the “apparent Kd” value was found to be 736 nM under setting [1] and 28.9 nM under setting [2].

Regarding “AAGAAGGACGCAGGAUAUCCAGGACCUCCCGCAGGAGAAGGGCGAGACAUGAGGAUCACCCAGACAUGAGGAUCACCCAUGUAG”, the “apparent Kd” value is, setting by setting: under setting [3], 37.4 nM; under setting [4], 37.1 nM.

Consider “ACUGAUCAUGAGGAUAUGCGCCAGAACGCCGGCGUAGAAGGCGUGACAUGAGGAUCACCCAUGUCAGUUCGCGA”, for which the “apparent Kd” value is 59.2 nM under setting [3] and 60.3 nM under setting [4].
